From ChEMBL document CHEMBL4513216, “Probing the Open Global Health Chemical Diversity Library for Multistage-Active Starting Points for Next-Generation Antimalarials” (ACS Infect Dis, 2020)

Test: Toxicity liver stage against HepG2, at 10uM
Type: cell-based
Parameters: test concentration 10 uM, cell line HepG2-A16-CD81EGFP
Details: human, HepG2-A16-CD81EGFP cells; read-out: INHIBITION
Summary of the method: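 Uninfected HepG2-A16-CD81EGFP cells, 3 × 10^3 per well, 1536-well, plated on prespotted compound at 10 μM final, parasite-free screening media added to match infected plates; puromycin 10 μM positive, DMSO 0.5% negative; run in parallel with 48 h PbLuc assay at 37 °C, 5% CO2; viability by CellTiter-Glo luminescence, normalized to controls.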

| SMILES | cytotoxicity at 10 µM |
| --- | --- |
| c1ccc(C2CN(CCc3ccncc3)CCO2)cc1 (stereo not given) | -8.85% |
| CCS(=O)(=O)CCN1CCN(C2CCC(C(C)C)CC2)CC1 (stereo not given) | 7.76% |
| NC(=O)c1cnn2c1NCC(CNCCOc1ccccc1)C2 (stereo not given) | -11.4% |
| COc1cccc(CNC(C)c2ccc(-n3ccnc3)cc2)c1O (stereo not given) | -47.4% |
| Cn1ccnc1CN1CCC(CNS(=O)(=O)c2cccnc2)C1 (stereo not given) | 6.03% |
| Cn1ccnc1CN1CCN2C[C@H](Oc3cccc(F)c3)C[C@H]2C1 | 13.6% |
| c1cnc(N2CCCC(c3cncc(-n4ccnc4)n3)C2)nc1 (stereo not given) | -11.8% |
| CCCc1noc(CN2CCOCC2C)n1 (stereo not given) | 6.3% |
| Cc1cc(C2CCCN(C(=O)c3cccnc3)C2)ccn1 (stereo not given) | -21.3% |
| O=C(NCC1CCOCC1)c1cc(-c2ccc3c(c2)CCO3)n[nH]1 | 2.63% |
| CC(C)c1ocnc1C(=O)N1CCC(=O)Nc2cccnc21 | 1.15% |
| O=C(c1ccccc1)N1CC2(CCNC2)OCc2ccccc21 (stereo not given) | 13% |
| Cc1cc(NC(C)C(=O)NCC(F)(F)F)nc(-c2ccncc2)n1 (stereo not given) | 4.96% |
| Cc1cc2nccc(C3CCCN(C(=O)c4ccccc4F)C3)n2n1 (stereo not given) | 13.6% |
| c1ncn(CC2CCCCN2Cc2csc(-c3ccsc3)n2)n1 (stereo not given) | -2.48% |
| Cc1ccc(S(=O)(=O)Nc2ccc(N3CCOCC3)cn2)cc1 | 3.92% |
| CN(C)C(=O)N1CCC2(CC1)COCCN(c1ncccn1)C2 | 8.42% |
| Cc1ccccc1-n1cc(-c2ccnc(N[C@@H](CO)C(C)C)n2)cn1 | -3.39% |
| O=C(c1c(F)cccc1Br)N1CCCOCC1 | 6.69% |
| Cn1c2ccc(F)cc2c2ncn(CCCN(CCO)CCO)c(=O)c21 | 11.2% |
| CCCn1cc(CN2CCCC2c2cccc(-n3ccnc3)n2)cn1 (stereo not given) | -19.6% |
| N#Cc1cccc(N2CCOC3(CNCCOC3)C2)n1 (stereo not given) | 2.61% |

| SMILES | cytotoxicity at 10 µM |
| --- | --- |
| Cn1cc(CNC(=O)NCCOc2ccc(F)c(F)c2)cn1 | 2.13% |
| CC1CCN(C[C@H]2CN3CC[C@H]2C[C@@H]3CNC(=O)Nc2ccsc2)CC1 | 2.95% |
| Cc1cccc(OCC(O)CN2CCC(Cn3cccn3)CC2)c1 (stereo not given) | -1.43% |
| CCC(C)NS(=O)(=O)Cc1cccc(NC(=O)C2=CCCC2)c1 (stereo not given) | -0.217% |
| O=C(COc1coc(CN2CCCC2)cc1=O)Nc1ccc(Cl)c(Cl)c1 | 0.0723% |
| O=C(NCc1cccc(F)c1)NC1CCCN(c2ncccn2)C1 (stereo not given) | -0.7% |
| O=C(C1CC1)N1CCN(C(=O)CSc2ccccn2)[C@H]2CS(=O)(=O)C[C@H]21 | -24.6% |
| CN1CC(=O)N(c2ccccc2)CC12CCN(CC1CC1)C2 (stereo not given) | 4.42% |
| CCS(=O)(=O)N1CCCC2(CCCN2Cc2cccc(F)c2)C1 (stereo not given) | -141% |
| Cc1cc2n(n1)CC(CNCCc1cnn(C)c1)CN2 (stereo not given) | 5.27% |
| Cn1cnc(S(=O)(=O)N2C[C@H]3CN(Cc4ccccn4)C[C@H]3C2)c1 | 4.26% |
| O=C(c1c[nH]cn1)N1CCC(F)(F)C2(CCN(c3ncccn3)C2)C1 (stereo not given) | 9.76% |
| COc1ccccc1C1CNC(=O)c2nc(-c3nccn3C)[nH]c2C1 (stereo not given) | 4.2% |
| CN(Cc1noc2c1CCCC2)C(=O)Nc1cccc(S(N)(=O)=O)c1 | -4.32% |
| CCN(CC)CC1CN(Cc2ccco2)Cc2nccn2C1 (stereo not given) | -139% |
| CC(Cc1ccco1)NC(=O)C1=NN(c2ccccc2)C(=O)CC1 (stereo not given) | 0.537% |
| CCc1ncnc2c1CCN(C(=O)N1CCCC1)CC2 | 5.46% |
| CCCc1nnc(NC(C)c2ccc(F)cc2)o1 (stereo not given) | 2.08% |
| CN(Cc1ccco1)[C@@H]1CN(C(=O)c2ccnnc2)[C@@H]2CCCO[C@H]12 | -7.93% |
| O=C(NCCCO)C1CC(=O)N(c2n[nH]c3cccc(F)c23)C1 (stereo not given) | -1.07% |
| CC1=Nc2c(c(O)nn2C(C)C)C(c2cnn(C)c2)S1 (stereo not given) | 10.8% |
| CS(=O)(=O)N1CCC2(CC1)CC(NCc1ccco1)c1ccccc12 (stereo not given) | -110% |

| SMILES | cytotoxicity at 10 µM |
| --- | --- |
| O=C(c1cccc(F)c1)N1CCN2C[C@H](OCc3cccnc3)C[C@H]2C1 | 4.4% |
| CCN(C(c1cccnc1)c1ccc(F)c(F)c1)S(C)(=O)=O (stereo not given) | -0.69% |
| O=C(NCCN1CCOCC1)c1cc2c(s1)CCN2Cc1cccnc1 | -7.98% |
| CCS(=O)(=O)CC(C)N(C)C(=O)NCCc1cccc(F)c1F (stereo not given) | 8.28% |
| O=C(CCc1ccco1)Nc1ncn(CC(=O)N2CCCCCC2)n1 | -2.29% |
| Cc1cc(C)nc(C2CCCN2c2ccnc(C)n2)n1 (stereo not given) | -16.4% |
| COCCC(=O)N1CCC2(CCN(Cc3cccc(F)c3)CC2)CC1 | -75% |
| COCCNC(=O)N1CCN(C(=O)Cc2ccccc2F)CC1 | -8.85% |
| Cc1cnc(CN(C)C2CCN(Cc3cnc(C)s3)C2)o1 (stereo not given) | -0.0499% |
| Cc1noc(C2CN(CC(=O)NCC3CCCO3)C2)n1 (stereo not given) | -2.56% |
| CC(C)C1SCC(=O)Nc2c1cnn2-c1ccc(Cl)cc1 (stereo not given) | 47% |
| COc1ccccc1CCNC(=O)C1CCC(Cn2cnnn2)CC1 (stereo not given) | 1.61% |
| CC(C#N)(NC(=O)Cn1cc(I)cn1)C1CC1 (stereo not given) | 15.2% |
| COc1ccc(C)cc1CNCc1ccc(-n2nc(C)cc2C)nc1 | 0.813% |
| O=C(Cc1cccs1)NCC1COCc2c(-c3ccoc3)nnn2C1 (stereo not given) | 19% |
| Cn1c2c(ccc1=O)CCN(Cc1ccoc1)CC2 | -153% |
| O=C(NCCN1CCCC1)Nc1cc(C(=O)N2CCOCC2)ccc1Cl | -44.2% |
| CCn1cc(S(=O)(=O)N2CCCCCC2c2cc(C)no2)cn1 (stereo not given) | 8.24% |
| COc1ccc([C@@H]2CN(Cc3ccncc3)C[C@H]2N(C)C)cc1 | -2.52% |
| CN(C)CCOCC1CN(Cc2ccoc2)Cc2nnn(C)c21 (stereo not given) | -1.53% |
| CCc1nc2c(N3CCC4(CC3)CNC(=O)C4)ncnc2o1 | -2% |
| Cc1cc(C)c(CNC(=O)N2CCNC(=O)C2)c(=O)[nH]1 | -0.535% |

| SMILES | cytotoxicity at 10 µM |
| --- | --- |
| Cc1csc(C2CCCCN2C(=O)c2cc(C(C)C)[nH]n2)n1 (stereo not given) | -1.59% |
| CC(C)c1nccn1C(C)C(=O)NC1CCN(S(C)(=O)=O)CC1 (stereo not given) | -2.86% |
| Cc1cnn(C2CCCN(C(=O)CCCc3ccccn3)C2)c1 (stereo not given) | -11.2% |
| O=C(CNc1cc(F)ccc1OC(F)F)NCC(F)(F)F | -2.79% |
| COc1cc(C)nc(N2CCN(C(=O)c3ccn(C)c(=O)c3)CC2)n1 | -12.8% |
| NC(=O)COc1ccc(CNCc2ccc(Cl)c(F)c2)cc1 | -3.64% |
| COc1c(CNCC(O)c2ccccc2)c(C(C)C)nn1C (stereo not given) | -16.5% |
| CCCc1nnsc1C(=O)N1CCN(CC(C)O)CC1 (stereo not given) | -5.3% |
| CS(=O)(=O)N1CC2(CCN(Cc3ccccn3)C2)Cc2ccccc21 (stereo not given) | 8.08% |
| CCn1nc(C)cc1C(=O)N1CC[C@H](OC)[C@H]2CN(CC3CC3)C[C@H]21 | -133% |
| Cc1cc(C)c2c(N3CCC(C(=O)N4CCOCC4)CC3)ncnc2n1 | -11.1% |
| CCCN1CCc2c(C(=O)N(C)Cc3ccccn3)nn(C)c2C1 | -1.92% |
| COc1ccccc1CNC(=O)COc1c(C)n(C)ccc1=O | -41.4% |
| CC(C)NC(=O)N(Cc1cc(O)nc2ccccc12)C(C)C | 0.266% |
| Cc1ccc(OCCN(C)Cc2cscn2)cc1 | 0.51% |
| CN1CC=C(c2noc(CCC(=O)N3CCOCC3)n2)CC1 | -0.687% |
| O=C(CC1COCCN1S(=O)(=O)c1ccccc1)NCc1ccccn1 (stereo not given) | 4.48% |
| CC1(C)CC(=O)N(CC(=O)Nc2ccon2)c2ccccc21 | -3.43% |
| CCS(=O)(=O)N1CCc2cc(C(=O)N(C)C)c(NCC3CC3)nc2CC1 | 0.0623% |
| CN(C)C(C(=O)N1CCC(C#N)CC1)c1ccccc1F (stereo not given) | -3.59% |
| CC1CCN(C(=O)c2cc(NC(=O)c3ccccc3)n(C)n2)CC1 | 5.17% |
| CCOCCn1nnc(C2(NC(=O)c3ccccc3)CCCC2)n1 | 21.9% |

| SMILES | cytotoxicity at 10 µM |
| --- | --- |
| CC(=O)c1cn(CC(=O)N[C@H](C(=O)O)C(C)C)c2ccccc12 | -7.06% |
| Cc1[nH]nc2ncc(C(=O)N3CCCC3c3noc(C(C)C)n3)cc12 (stereo not given) | 8.38% |
| CC(=O)N1CCC(c2c(CN(C)C)cnc3cc(C)nn23)CC1 | 2.54% |
| CN(CC1CCOC1)S(=O)(=O)c1cccc(C(=O)N2CCCCCC2)c1 (stereo not given) | -0.825% |
| O=C(O)C1c2nc[nH]c2CCN1CC(c1ccccc1)c1ccccc1 (stereo not given) | -7.97% |
| O=C(O)c1cccc(CN2CCCC(Cc3ccn[nH]3)C2)c1 (stereo not given) | 5.39% |
| COc1c(CNCc2ccc(C(=O)N(C)C)cc2)c(C)nn1C | 1.64% |
| Cc1nc(C2CCCN2CCC(=O)N2CCc3ccccc32)no1 (stereo not given) | -1.07% |
| Cc1c(C2c3nc[nH]c3CCN2CCOCc2ccccc2)cnn1C (stereo not given) | 0.838% |
| O=C(NCCCN1CCOCC1)c1ccn(-c2ccc3ccccn23)n1 | 5.17% |
| CC1CCCN(C(=O)Nc2ccc(F)c(C(N)=O)c2)C1 (stereo not given) | -7.48% |
| COc1ccc(CNC[C@H]2COCc3nc4cccnc4n32)cn1 | -0.772% |
| CCCOC(=O)N1CCC(c2nnc(Cn3cccn3)n2C2CC2)CC1 | -8.52% |
| O=C(CCc1ccccc1F)NS(=O)(=O)c1ccc2c(c1)OCCO2 | -18.6% |
| CC(C(=O)N1CCCN(c2ccccc2C#N)CC1)n1cccn1 (stereo not given) | -8.3% |
| Cc1cc(NC(=O)CN2CCN(c3nccs3)C(C)C2)on1 (stereo not given) | -5.35% |
| CNS(=O)(=O)CC(=O)N1CCCc2cc(Br)ccc21 | -12.5% |
| COc1ccc(C)nc1NC(=O)CCc1c(C)nn(C)c1C | 0.918% |
| CC(C)(C)c1cc(NC(=O)CN(Cc2cccs2)Cc2cccs2)on1 | 14.2% |
| COc1cccc(-c2nc3c([nH]2)CC(C)(C)CNC3=O)c1OC | -5.82% |
| CS(=O)(=O)N1CCN(C(=O)c2cnn3c2OCCC3)CC1 | -3.45% |
| CC(C)(CO)NCc1ccc(OCc2ccc3c(c2)OCCO3)cc1 | 4.12% |
